Test results as given in ChEMBL document CHEMBL1139834, “Synthesis and structure-activity relationships of new benzodioxinic lactones as potential anticancer drugs” (J Med Chem, 2007).
Values belong to the compound of their own block, whether it stands above or below them. The source made the active and inactive calls. The rule behind the calls is not given here.

How the values were obtained:
L1210 [1] = experiment: Cytotoxicity against mouse L1210 cell line; format: cell-based; parameters: Activity: concentration or dose not given beside the values; conditions: for IC50: Mus musculus, L1210; for Activity: mouse, l1210
Outline: (§1)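 Cells grown at 37 °C under 5% CO2 in medium with 2 mM L-glutamine, penicillin, streptomycin and 20% heat-inactivated horse serum. Drug in DMSO (0.5% final) added to exponentially growing cells seeded at 0.8 × 10^5 cells/mL. Coulter counting in quadruplicate at 48 h (L1210) or 96 h (HT-29). IC50 from probit of % growth inhibition versus log dose; four independent runs in triplicate.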

HT-29 = experiment: Cytotoxicity against human HT29 cell line; format: cell-based; outline: as §1
L1210 [2] = experiment: Cell cycle arrest in mouse L1210 cell line by accumulation at 8N phase at 5 uM after 24 hrs; format: functional
Outline: (§2)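 L1210 cells in RPMI 1640 with 2 mM L-glutamine, penicillin, streptomycin and 20% heat-inactivated horse serum, 5% CO2, 37 °C, exposed to several drug concentrations. Cells fixed in 70% ethanol, washed, stained 30 min at room temperature with propidium iodide plus RNAse in PBS, then flow cytometry. Read-out is percentage of cells in each cycle phase after 24 h exposure.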

L1210 [3] = experiment: Cell cycle arrest in mouse L1210 cell line by accumulation at G2/M phase at 5 uM after 24 hrs; format: functional; outline: as §2
Homo sapiens = organism: Homo sapiens; experiment: Inhibition of topoisomerase 2 assessed by DNA cleavage complex formation assay
Outline: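 Cleavage complex formed on pYRG plasmid DNA by human topoisomerase II purified from placenta. Linear DNA product quantified by densitometry relative to ellipticine.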

L1210 [4] = experiment: Cell cycle arrest in mouse L1210 cell line by accumulation at G2 phase at 1 uM after 24 hrs; format: functional
Outline: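 L1210 cells grown in RPMI 1640 with 2 mM L-glutamine, penicillin, streptomycin and 20% heat-inactivated horse serum at 37 °C, 5% CO2, then drug-exposed (methods 21 h; footnote 24 h). Ethanol (70%) fixed, then washed. Stained 30 min at room temperature in PBS with […] RNase and propidium iodide. Flow cytometry gives % cells in each cycle phase.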

[5] = Effect on DNA sequence recognition assessed by DNase I footprinting assay; format: functional
L1210 [6] = experiment: Cell cycle arrest in mouse L1210 cell line by accumulation at 8N phase at 20 uM after 24 hrs; format: functional; outline: as §2
L1210 [7] = experiment: Cell cycle arrest in mouse L1210 cell line by accumulation at G2/M phase at 1 uM after 24 hrs; format: functional; outline: as §2

SMILES: Cc1c2c(c(C)c3cnccc13)Oc1ccccc1O2
IC50 (L1210 [1]): 1.2 µM
IC50 (HT-29): 22.1 µM

SMILES: CCCCCc1c2c(c(C)c3c1C(=O)OC3)Oc1ccc(OC)cc1O2
IC50 (L1210 [1]): > 10 µM
Activity (L1210 [1]): 78%
IC50 (HT-29): > 10 µM

SMILES: CCCCCCc1c2c(c(CCCCCC)c3c1Oc1ccccc1O3)C(=O)OC2
IC50 (L1210 [1]): > 10 µM
IC50 (HT-29): > 10 µM

SMILES: CC1OC(=O)C2=C1Oc1ccccc1O2 (stereo not drawn)
IC50 (L1210 [1]): > 10 µM
IC50 (HT-29): > 10 µM

SMILES: CCCc1c2c(c(C)c3c1C(=O)OC3)Oc1ccccc1O2
IC50 (L1210 [1]): > 10 µM
Activity (L1210 [1]): 111%
IC50 (HT-29): > 10 µM

SMILES: CCCCCCc1c2c(c(C)c3c1C(=O)OC3)Oc1ccccc1O2
Activity (L1210 [2]): 86%
IC50 (L1210 [1]): 2 µM
IC50 (HT-29): 0.38 µM
Activity (L1210 [3]): 86%

SMILES: Cc1c2c(c(CC(C)CC(C)(C)C)c3c1Oc1ccccc1O3)C(=O)OC2 (stereo not drawn)
IC50 (L1210 [1]): 13.5 µM
IC50 (HT-29): > 10 µM

Activity (Homo sapiens): inactive
SMILES: Cc1c2c(c(CCCCCC#N)c3c1Oc1ccccc1O3)C(=O)OC2
Activity (L1210 [2]): 88%
IC50 (L1210 [1]): 0.54 µM
IC50 (HT-29): 0.12 µM

SMILES: Cc1c2ccncc2c(C)c2c1[nH]c1ccccc12 [ELLIPTECINE]
Activity (L1210 [4]): 50%
IC50 (L1210 [1]): 0.19 µM
IC50 (HT-29): 14.9 µM

SMILES: CNCCCCc1c2c(c(C)c3c1C(=O)OC3)Oc1ccccc1O2
Activity (L1210 [2]): 86%
IC50 (L1210 [1]): 2.4 µM
IC50 (HT-29): 0.54 µM
Activity (L1210 [3]): 86%

SMILES: CCCCCCCc1c2c(c(C)c3c1Oc1ccccc1O3)C(=O)OC2
IC50 (L1210 [1]): > 10 µM
IC50 (HT-29): 21.8 µM

SMILES: Cc1c2c(c(CCCCCC(=O)O)c3c1Oc1ccccc1O3)C(=O)OC2
IC50 (L1210 [1]): > 10 µM
IC50 (HT-29): > 10 µM

SMILES: Cc1c2c(c(C)c3c1Oc1ccccc1O3)C(=O)OC2
IC50 (L1210 [1]): > 100 µM
IC50 (HT-29): > 100 µM

SMILES: Cc1c2c(c(CC(C)CC(C)(C)C)c3c1C(=O)OC3)Oc1ccccc1O2 (stereo not drawn)
IC50 (L1210 [1]): > 10 µM
Activity (L1210 [1]): 70%
IC50 (HT-29): > 10 µM

SMILES: CCCCCCc1c2c(c(C)c3c1Oc1ccccc1O3)C(=O)OC2
IC50 (L1210 [1]): > 10 µM
Activity (L1210 [1]): 118.3%
IC50 (HT-29): 18.2 µM

SMILES: Cc1c2c(c(CCCCCN)c3c1Oc1ccccc1O3)C(=O)OC2
IC50 (L1210 [1]): 12.8 µM
IC50 (HT-29): 5.7 µM

SMILES: CCCCCc1c2c(c(C)c3c1Oc1ccccc1O3)C(=O)OC2
Activity (L1210 [2]): 35%
IC50 (L1210 [1]): 7.2 µM
IC50 (HT-29): 9.2 µM
Activity (L1210 [3]): 35%

Activity [5]: inactive
Activity (Homo sapiens): inactive
SMILES: CCCCCc1c2c(c(C)c3c1C(=O)OC3)Oc1ccccc1O2
Activity (L1210 [2]): 80%
IC50 (L1210 [1]): 1.8 µM
IC50 (HT-29): 0.12 µM
Activity (L1210 [3]): 80%

SMILES: CCCCCCCc1c2c(c(C)c3c1C(=O)OC3)Oc1ccccc1O2
IC50 (L1210 [1]): 3.9 µM
IC50 (HT-29): 1.9 µM
Activity (L1210 [6]): 70%

SMILES: Cc1c2c(c(CCCCC(=O)O)c3c1Oc1ccccc1O3)C(=O)OC2
IC50 (L1210 [1]): 89 µM
IC50 (HT-29): > 10 µM

SMILES: CCCCCCCCc1c2c(c(C)c3c1C(=O)OC3)Oc1ccccc1O2
IC50 (L1210 [1]): > 10 µM
IC50 (HT-29): > 10 µM

SMILES: CCCc1c2c(c(C)c3c1Oc1ccccc1O3)C(=O)OC2
IC50 (L1210 [1]): > 10 µM
Activity (L1210 [1]): 115%
IC50 (HT-29): > 10 µM

SMILES: CCc1c2c(c(C)c3c1C(=O)OC3)Oc1ccccc1O2
IC50 (L1210 [1]): > 10 µM
IC50 (HT-29): > 10 µM

SMILES: CCCCCCCCc1c2c(c(C)c3c1Oc1ccccc1O3)C(=O)OC2
IC50 (L1210 [1]): > 10 µM
IC50 (HT-29): > 10 µM

SMILES: CCCCc1c2c(c(C)c3c1Oc1ccccc1O3)C(=O)OC2
IC50 (L1210 [1]): > 100 µM
IC50 (HT-29): 17.7 µM

SMILES: Cc1c2c(c(CCCCC#N)c3c1Oc1ccccc1O3)C(=O)OC2
IC50 (L1210 [1]): 77 µM
IC50 (HT-29): 24.1 µM

SMILES: CCc1c2c(c(C)c3c1Oc1ccccc1O3)C(=O)OC2
IC50 (L1210 [1]): > 10 µM
IC50 (HT-29): > 10 µM

SMILES: Cc1c2c(c(CCCCCC#N)c3c1C(=O)OC3)Oc1ccccc1O2
IC50 (L1210 [1]): > 10 µM
IC50 (HT-29): > 10 µM

SMILES: COc1cccc2c1C(=O)c1c(O)c3c(c(O)c1C2=O)C[C@@](O)(C(=O)CO)C[C@@H]3O[C@H]1C[C@H](N)[C@H](O)[C@H](C)O1 [DOXORUBICIN]
IC50 (L1210 [1]): 0.029 µM
IC50 (HT-29): 0.48 µM
Activity (L1210 [7]): 86%

SMILES: CCCCCc1c2c(c(C)c3c1Oc1cc(OC)ccc1O3)C(=O)OC2
IC50 (L1210 [1]): > 10 µM
Activity (L1210 [1]): 70%
IC50 (HT-29): > 10 µM

SMILES: CCCCCCc1c2c(c(C)c3c1C(=O)SC3)Oc1ccccc1O2
IC50 (L1210 [1]): 19 µM
IC50 (HT-29): 34.5 µM
